Results: article PMC6583925 (Journal of medicinal chemistry, 2019)

Key:
[1] = system: brain lyso-PS/PI and C20:4 PS content; conditions: mice; cited from earlier work
THP1 cells = experiment: cell viability assay; assay type: cell-based, human; conditions: 72 h, CellTiter-Glo
Summary of the method: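 THP-1 cells maintained in RPMI 1640 with 10% heat-inactivated FBS and 0.05 mM 2-mercaptoethanol at 2×105 to 1×10^6 cells/ml. Seeded at 3,000 cells per well; test compound added after 24 h at final 0.1 to 10 μM. After 72 h incubation, viability was read by CellTiter-Glo luminescence and normalized to vehicle-treated controls.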

serine hydrolases = experiment: selectivity by gel-based ABPP with FP-Rh in mouse brain proteome; assay type: biochemical; conditions: FP-Rh probe
Summary of the method: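 Mouse brain homogenised in DPBS and cleared at 1,400 × g. Membranes pelleted at 16,000 × g (45 min, 4 °C) and resuspended in DPBS; used at 1 mg/mL. Test compound pretreatment: (thio)ureas 20 min at room temperature, NHH-carbamates 45 min at 37 °C. FP-Rh labelling (1 μM final) 45 min at 37 °C. Readout: 10% SDS-PAGE, in-gel fluorescence, band intensities quantified.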

[2] = 30 mg/kg, cited from earlier work
[3] = mice, four weeks of inhibitor treatment; cited from earlier work
ABHD12 = target: T1, ABHD12 (Homo sapiens, UniProt Q8N2K0); conditions: cited from earlier work
T1 sequence (Q8N2K0 1-398): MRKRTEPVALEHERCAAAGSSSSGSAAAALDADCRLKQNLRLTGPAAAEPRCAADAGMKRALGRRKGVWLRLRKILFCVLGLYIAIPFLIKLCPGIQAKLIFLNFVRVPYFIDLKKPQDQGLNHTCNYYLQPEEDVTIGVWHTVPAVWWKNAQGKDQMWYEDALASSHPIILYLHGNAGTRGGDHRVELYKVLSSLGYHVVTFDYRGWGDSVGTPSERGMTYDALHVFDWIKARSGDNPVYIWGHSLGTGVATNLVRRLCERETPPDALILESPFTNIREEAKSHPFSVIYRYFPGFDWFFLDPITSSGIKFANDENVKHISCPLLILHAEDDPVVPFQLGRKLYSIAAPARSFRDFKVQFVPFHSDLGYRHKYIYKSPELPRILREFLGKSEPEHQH

THP-1 macrophages = experiment: cytokine measurements in M1-polarized THP-1 macrophages; assay type: cell-based, human; conditions: M1 stage THP-1 macrophages; DO264 0.1, 0.5, 1 μM, DO271 1 μM; 6 and 24 h
[4] = system: lymphocytic choriomeningitis virus (LCMV) clone 13; conditions: mice; cited from earlier work
[5] = system: broader panel of cell lines; experiment: cell viability assay; assay type: cell-based; conditions: all cell lines, 72 h

Question: What does the source list for FC(F)(F)Oc1ccc(Oc2ccnc(N3CCC(NC(=S)Nc4cccnc4)CC3)c2Cl)c(Cl)c1 [DO264]?
Answer: brain lyso-PS/PI and C20:4 PS content [1]: substantial elevations; concentration that impaired the viability of THP1 cells (THP1 cells): ≥ 5 µM; selectivity / off-targets among serine hydrolases (serine hydrolases): excellent selectivity over other serine hydrolases; toxicity in mice ([2]; treatment for several weeks): without overt signs of toxicity; total exposure levels in the periphery and brain ([2]; mice, p.o. or i.p. dosing): 3 to 9 µM; auditory defects [3]: did not exhibit the auditory defects observed in ABHD12–/– mice; concentration giving full engagement of ABHD12 (ABHD12): 1 µM; CCL3 level (THP-1 macrophages): elevated; CCL4 level (THP-1 macrophages): elevated; IL-1β level (THP-1 macrophages): concentration-dependent increases; TNF-α level (THP-1 macrophages): concentration-dependent increases; immunological responses to LCMV clone 13 infection [4]: heightened immunological responses; cytotoxicity at 1 μM [5]: without displaying cytotoxicity
